Test results reported in ChEMBL document CHEMBL3046169, “Synthesis and bioactivity study of 2-acylamino-substituted N'-benzylbenzohydrazide derivatives” (2012).
Converted amounts (≈) assume the structure as drawn. The source made the active and inactive calls. No cut-off for these calls is given here.

What was measured:
Tetranychus cinnabarinus [1] = assay: Pesticidal activity against Tetranychus cinnabarinus (carmine spider mite) third- instar larvae grown on Phaseolus vulgaris leaves assessed as conversion of corpus colour to black at 25 to 400 mg/L measured 48 hr post compound exposure; format: functional, organism-based
Procedure, shortened: (§1)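 Mite larvae (>20 third-instar on Phaseolus vulgaris leaves) leaf-dipped 5 s in compound at 400, 200, 100, 50 or 25 mg L⁻¹ in water with 0.05% Triton X-100, kept at 25 ± 1 °C. Movement of larvae observed at 1 h; corpse colour change to black observed at 48 h after treatment.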

Tetranychus cinnabarinus [2] = assay: Pesticidal activity against Tetranychus cinnabarinus (carmine spider mite) third- instar larvae grown on Phaseolus vulgaris leaves assessed as reduction in larval movement at 25 to 400 mg/L measured 1 hr post compound exposure; format: functional, organism-based; procedure, shortened: as §1
Tetranychus cinnabarinus [3] = assay: Pesticidal activity against Tetranychus cinnabarinus (carmine spider mite) third- instar larvae grown on Phaseolus vulgaris leaves assessed as pest mortality measured 48 hr post compound exposure; format: functional
Procedure, shortened: (§2)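 More than 20 third-instar mite larvae on Phaseolus vulgaris leaves dipped 5 s in compound solutions (water with 0.05% Triton X-100), excess liquor removed. Larvae held at 25 ± 1 °C in illumination box; mortality read at 48 h. Primary screen at 600 mg L⁻¹, follow-up at 400, 200, 100, 50 and 25 mg L⁻¹ with LC50 calculated. Triplicate tests.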

Tetranychus cinnabarinus [4] = assay: Pesticidal activity against Tetranychus cinnabarinus (carmine spider mite) third- instar larvae grown on Phaseolus vulgaris leaves assessed as pest mortality at 25 mg/L measured 48 hr post compound exposure; format: functional; procedure, shortened: as §2
Tetranychus cinnabarinus [5] = assay: Pesticidal activity against Tetranychus cinnabarinus (carmine spider mite) third- instar larvae grown on Phaseolus vulgaris leaves assessed as pest mortality at 100 mg/L measured 48 hr post compound exposure; format: functional; procedure, shortened: as §2
Tetranychus cinnabarinus [6] = assay: Pesticidal activity against Tetranychus cinnabarinus (carmine spider mite) third- instar larvae grown on Phaseolus vulgaris leaves assessed as pest mortality at 400 mg/L measured 48 hr post compound exposure; format: functional; procedure, shortened: as §2
Tetranychus cinnabarinus [7] = assay: Pesticidal activity against Tetranychus cinnabarinus (carmine spider mite) third- instar larvae grown on Phaseolus vulgaris leaves assessed as pest mortality at 50 mg/L measured 48 hr post compound exposure; format: functional; procedure, shortened: as §2
Tetranychus cinnabarinus [8] = assay: Pesticidal activity against Tetranychus cinnabarinus (carmine spider mite) third- instar larvae grown on Phaseolus vulgaris leaves assessed as pest mortality at 200 mg/L measured 48 hr post compound exposure; format: functional; procedure, shortened: as §2
Plutella xylostella [9] = assay: Pesticidal activity against Plutella xylostella (diamondback moth) second-instar larvae grown on cruciferous vegetables leaves leaves as pest mortality at 600 mg/L measured 48 hr post compound exposure; format: functional
Procedure, shortened: (§3)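 Over 20 second-instar larvae on cruciferous vegetable leaves dipped 5 s in compound diluted in distilled water containing 0.05% Triton X-100, excess liquid removed. Kept in illumination box at 25 ± 1 °C; mortality recorded 48 h after treatment. Each test in triplicate.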

Tetranychus cinnabarinus [10] = assay: Pesticidal activity against Tetranychus cinnabarinus (carmine spider mite) third- instar larvae grown on Phaseolus vulgaris leaves assessed as pest mortality at 600 mg/L measured 48 hr post compound exposure; format: functional; procedure, shortened: as §2
Aphis gossypii [11] = assay: Pesticidal activity against Aphis gossypii (cotton aphid) third-instar nymphae grown on tender Hibiscus syriacus leaves assessed as pest mortality at 600 mg/L measured 24 hr post compound exposure; format: functional; settings: in Hibiscus syriacus
Procedure, shortened: (§4)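 Leaf-dip bioassay: over 30 healthy apterous third-instar nymphs on tender Hibiscus syriacus leaves dipped 5 s in compound diluted in distilled water with 0.05% Triton X-100, excess fluid removed. Held in illumination box at 25 ± 1 °C; mortality scored after 24 h. Tests in triplicate.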

Aphis gossypii [12] = assay: Pesticidal activity against Aphis gossypii (cotton aphid) third-instar nymphae grown on tender Hibiscus syriacus leaves assessed as pest mortality at 2 mg/L measured 24 hr post compound exposure; format: functional; settings: in Hibiscus syriacus; procedure, shortened: as §4
Aphis gossypii [13] = assay: Pesticidal activity against Aphis gossypii (cotton aphid) third-instar nymphae grown on tender Hibiscus syriacus leaves assessed as pest mortality at 200 mg/L measured 24 hr post compound exposure; format: functional; settings: in Hibiscus syriacus; procedure, shortened: as §4
Plutella xylostella [14] = assay: Pesticidal activity against Plutella xylostella (diamondback moth) second-instar larvae grown on cruciferous vegetables leaves leaves as pest mortality at 0.2 mg/L measured 48 hr post compound exposure; format: functional; procedure, shortened: as §3

| SMILES | Activity (Tetranychus cinnabarinus [1]) | Activity (Tetranychus cinnabarinus [2]) | LC50 (Tetranychus cinnabarinus [3]) [µg/mL] | mortality at 25 µg/mL (Tetranychus cinnabarinus [4]) [%] | mortality at 100 µg/mL (Tetranychus cinnabarinus [5]) [%] | mortality at 400 µg/mL (Tetranychus cinnabarinus [6]) [%] | mortality at 50 µg/mL (Tetranychus cinnabarinus [7]) [%] | mortality at 200 µg/mL (Tetranychus cinnabarinus [8]) [%] | mortality at 600 µg/mL (Plutella xylostella [9]) [%] | mortality at 600 µg/mL (Tetranychus cinnabarinus [10]) [%] | mortality at 600 µg/mL (Aphis gossypii [11]) [%] | mortality at 2 µg/mL (Aphis gossypii [12]) [%] | mortality at 200 µg/mL (Aphis gossypii [13]) [%] | mortality at 0.2 µg/mL (Plutella xylostella [14]) [%] |
| --- | --- | --- | --- | --- | --- | --- | --- | --- | --- | --- | --- | --- | --- | --- |
| Cc1cc(Br)cc(C(=O)NNCc2ccccc2Cl)c1NC(=O)C(C)(C)CCl | Active | Active | 51.7 (≈ 106 µM) | 36.5 | 62.6 | 89.6 | 44.9 | 83.6 | 76 | 95.7 | 8.5 |  |  |  |
| Cc1cc(Br)cc(C(=O)NNCc2cccc(C(F)(F)F)c2)c1NC(=O)CC(C)(C)C | Active | Active | 89.8 (≈ 179 µM) | 26 | 43.3 | 93.3 | 38.4 | 64.4 | 40 | 100 | 18.7 |  |  |  |
| Cc1cc(Cl)cc(C(=O)NNCc2ccccc2Cl)c1NC(=O)CC(C)(C)C | Active | Active | 27.9 (≈ 66.1 µM) | 38.4 | 80.4 | 92.2 | 74.1 | 86.4 | 52 | 100 | 65.5 |  |  |  |
| CC(C)(C)c1ccc(CSc2cnn(C(C)(C)C)c(=O)c2Cl)cc1 [PYRIDABEN] |  |  | 5.5 (≈ 15.1 µM) | 97.7 | 100 | 100 | 100 | 100 |  |  |  |  |  |  |
| O=[N+]([O-])/N=C1\NCCN1Cc1ccc(Cl)nc1 [IMIDACLOPRID] |  |  |  |  |  |  |  |  |  |  |  | 100 |  |  |
| Cc1cc(Cl)cc(C(=O)NNCc2ccccc2Cl)c1NC(=O)C(C)(C)C | Active | Active | 43.8 (≈ 107 µM) | 30.9 | 60.8 | 97.8 | 62.5 | 82.2 | 76 | 100 | 51.7 |  |  |  |
| CNC(=O)c1cc(Cl)cc(C)c1NC(=O)c1cc(Br)nn1-c1ncccc1Cl [CHLORANTRANILIPROLE] |  |  | 633 (≈ 1310 µM) | 7.4 | 17.2 | 40.7 | 13.2 | 29.9 |  |  |  |  | 91.3 | 100 |
